m5-HT2A agonist: agonists of mouse serotonin 5-HT2A receptor (HTR2A); CHO-K1 mHTR2A beta-arrestin complementation, luminescence; percent of 30 µM serotonin response; activation, % at 7.6 µM; actives 0.66% (n = 360,000); AID 624169;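 active = activation above a run cutoff, the mean activation of all tested compounds plus 3 SD, cut at about 14% in these data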;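 note: 0% = plate median of compound wells and 100% = 30 µM serotonin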
TAAR1 antagonist: antagonists of human TAAR1; Q96RJ0; CHO RD-HGA16 TAAR1, Fluo-8 calcium fluorescence, antagonist; inhibition, % at 3 µM; actives 1.5% (n = 360,000); AID 624466;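 active = inhibition above a per-plate cutoff, the mean inhibition of test compounds on that plate plus 3 SD, cut at about 49% in these data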;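 note: 0% = DMSO plus EC80 beta-PEA response and 100% = DMSO alone without agonist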
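System: CHO RD-HGA16 cells bearing hTAAR1. Reagent: EC80 β-phenethylamine stimulus. Schedule: seeding 17-24 h prior, 75-min 37 °C, 30-min RT dye loading. Signal: Fluo-8 intracellular calcium dye fluorescence, real-time kinetic reads. Read-out: % inhibition from peak post-agonist over basal fluorescence ratio. Benchmarks: vehicle wells and EC80 agonist wells. Replicates: n of 1.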
MC4R barr agon: agonists of human melanocortin 4 receptor (MC4R) beta-arrestin; U2OS MC4R beta-arrestin complementation, luminescence; percent of melanotan II response, DMSO zero; activation, % at 8.9 µM; actives 0.98% (n = 360,000); AID 540308;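 active = activation above a per-plate cutoff, the mean activation of sample wells on that plate plus 3 SD, cut at about 8% in these data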
Target sequence (P32245 whole entry, looked up): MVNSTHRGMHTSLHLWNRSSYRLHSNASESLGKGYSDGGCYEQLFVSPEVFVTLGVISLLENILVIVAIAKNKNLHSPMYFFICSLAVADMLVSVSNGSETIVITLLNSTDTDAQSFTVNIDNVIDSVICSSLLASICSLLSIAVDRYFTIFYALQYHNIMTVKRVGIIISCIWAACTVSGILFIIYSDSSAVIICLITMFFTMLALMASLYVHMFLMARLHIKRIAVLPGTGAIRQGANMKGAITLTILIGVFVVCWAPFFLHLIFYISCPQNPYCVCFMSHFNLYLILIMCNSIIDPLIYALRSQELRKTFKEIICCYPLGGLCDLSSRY
Beta2AR agonist: activates human beta-2 adrenergic receptor causing internalization. P07550. Am2.2-beta2AR cells, FAP receptor internalization, flow cytometry. response, % (concentration not given with the values). actives 0.43% (n = 340,000);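 active = response above a set limit, near 3 SD of response in nonfluorescent compounds, cut at about 42% in these data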
MC4R antagonist: antagonists of human melanocortin 4 receptor (MC4R). inhibition, % at 6.5 µM. MC4R-expressing cells, MTII-stimulated cAMP, LANCE TR-FRET. actives 0.48% (n = 360,000);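 active = inhibition above its plate's cutoff, the mean of tested wells on that plate plus 3 SD, cut at about 29% in these data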;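 note: 0% = Melanotan II alone and 100% = Melanotan II plus saturating MCL0020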
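material = U2OS cells stably expressing human melanocortin 4 receptor (MC4R) | also added = Melanotan II challenge | dosing = single nominal compound dose of 6.5 µM | detection = TR-FRET with Eu-cAMP and labeled anti-cAMP, 671 nm | replication = singlicate | timing = compound 30 min, challenge 1 h, detection 1 h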
TAAR1 agonist: agonists of human TAAR1 | Q96RJ0 | CHO RD-HGA16 TAAR1, Fluo-8 calcium fluorescence; vehicle wells 0%, saturating PEA agonist 100% | activation, % at 3 µM | actives 0.99% (n = 360,000) | AID 624467;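 active = activation above the mean activation of all test compounds in the run plus 3 SD, cut at about 38% in these data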
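test system = CHO RD-HGA16 cells carrying human TAAR1 plus Gα16 | schedule = 17-24 h seeding, 75 min 37 °C dye, 30 min RT | compound dosing = 3 µM single concentration | control set = DMSO and PEA EC100 | replicates = n 1 | signal = Fluo-8 fluorescence, 5 s baseline then 140 s kinetic read | measure = percent activation vs PEA EC100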
MOR ag counter: OPRM1 agonism in mouse HTR2A counterscreen | shares compounds with m5-HT2A agonist | U2OS OPRM1 beta-arrestin PathHunter, luminescence; DMSO 0%, DAMGO 9.3 µM 100% | activation, % at 9.3 µM | actives 5.3% (n = 2,300) | AID 624380;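 active = mean activation above the mean of DMSO-only wells plus 3 SD, cut at about 0.5% in these data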
Target sequence (P35372 whole entry, looked up): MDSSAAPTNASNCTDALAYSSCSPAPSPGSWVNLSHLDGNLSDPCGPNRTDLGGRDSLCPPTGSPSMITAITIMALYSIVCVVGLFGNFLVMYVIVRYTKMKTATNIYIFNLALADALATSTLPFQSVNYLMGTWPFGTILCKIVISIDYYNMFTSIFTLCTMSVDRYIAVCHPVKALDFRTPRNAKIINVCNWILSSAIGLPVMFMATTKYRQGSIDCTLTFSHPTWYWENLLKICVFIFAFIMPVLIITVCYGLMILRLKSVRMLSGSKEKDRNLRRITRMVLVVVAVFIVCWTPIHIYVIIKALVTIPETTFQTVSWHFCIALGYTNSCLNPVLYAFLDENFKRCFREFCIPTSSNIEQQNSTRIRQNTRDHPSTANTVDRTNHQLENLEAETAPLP
HTR2A ag conf: confirmation of mouse HTR2A serotonin receptor agonists; activation, % at 7.6 µM; shares compounds with m5-HT2A agonist; CHO-K1 PathHunter beta-arrestin recruitment, luminescence; DMSO 0%, 30 µM serotonin 100%; actives 19% (n = 2,300);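 active = mean activation across triplicates above the hit threshold derived in the original primary screen, cut at about 15% in these data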
* hit, by the source's call; x = not tested or not shown. Most compounds without a hit are left out; they make up all but 4.3% or so of the library.

SMILES	m5-HT2A agonist	TAAR1 antagonist	MC4R barr agon	Beta2AR agonist	MC4R antagonist	TAAR1 agonist	MOR ag counter	HTR2A ag conf
Nc1cc(=O)[nH]c(SCc2csc(-c3ccccc3)n2)n1	18.8*	-6.0	0.1	-2.6	3.6	3.8	-0.5	-3.3
COC(=O)c1cc(OC)c(OC)cc1NC(=O)CSCc1c(C)noc1C	15.8*	8.1	-0.6	-3.4	0.7	11.0	-0.6	3.2
CC(C)[C@@H]1CC[C@@H](C)C[C@H]1OC[B-](F)(F)F	x	-18.4	x	x	x	0.3	x	x
Cc1ccc2c(C)c(C(=O)Nc3c(C)n(C)n(-c4ccccc4)c3=O)oc2c1C	17.5*	-36.6	-0.2	7.7	8.4	-2.0	-0.1	40.1*
Brc1ccc(CN2CCN(c3ccccn3)CC2)s1	29.5*	-6.0	4.3	-5.9	-11.1	7.4	-0.4	98.1*
Cc1c(C(=O)NCc2ccccn2)sc(=O)n1Cc1ccc(-c2ccccc2)cc1	24.7*	40.8	2.8	x	12.8	1.5	-0.6	-3.9
CCCc1nc2c(C)cc(Br)cn2c1Cc1cccc(Cl)c1	x	7.6	x	x	x	1.1	x	x
O=C(c1ccco1)N1CCN(Cc2ccc(F)cc2)CC1	20.3*	-14.4	-1.6	-2.3	-9.5	6.9	-0.3	73.9*
Cc1nc(Nc2ccc3c(c2)OCO3)c2oc3ccccc3c2n1	-4.7	-5.0	-1.3	11.1	-1.8	-1.6	x	x
C=CCNC(=O)NC(=O)CN1C(=O)NC(c2ccccc2)(c2ccccc2)C1=O	4.4	0.0	-0.4	2.4	11.9	-2.5	x	x
CC1CC(C)CN(CCOc2ccc(Cl)cc2Cl)C1 (centres undefined)	-7.9	-3.0	1.0	22.9	4.4	14.2	x	x
CC(OC(=O)Cn1cc(C(F)(F)F)ccc1=O)C(=O)NC(C)c1ccc(Cl)cc1Cl (centres undefined)	-3.2	5.5	-2.0	3.1	16.6	0.2	x	x
COc1cccc(/C=N/NC(=O)CNC(=O)C(c2ccccc2)c2ccccc2)c1O	-3.5	32.7	0.3	16.1	1.4	-0.8	x	x
CCCNC(=O)N(C)C[C@@H]1Oc2cc(Br)ccc2S(=O)(=O)N([C@@H](C)CO)C[C@H]1C	-0.6	-5.0	3.3	x	-1.6	1.2	x	x
O=c1[nH]c(CSc2nc(-c3ccccc3)cs2)nc2ccccc12	-0.2	8.9	5.3	-18.3	-19.8	8.6	x	x
O=C(NCCCN1CCCC1=O)c1sc2ccccc2c1Cl	-3.6	-13.7	-2.6	-10.9	10.0	-0.1	x	x
CC(C)C[C@@H](CN1CCC[C@H]1CN1C(=O)C(=O)NC[C@@H]1Cc1ccc(O)cc1)N1C[C@H](Cc2ccccc2)N(CC2CCCCC2)C(=O)C1=O	-1.6	-18.2	x	x	x	0.8	x	x
Cc1ccc(C)c(-n2c(CNc3ccc(F)cc3)nnc2SCC(N)=O)c1	18.3*	-18.4	0.0	-3.7	7.1	6.1	-0.6	-3.9
O=C(c1cccc(S(=O)(=O)NCc2ccccc2)c1)N1CCCCC1	18.7*	-9.8	-0.2	8.4	-1.6	1.8	-0.2	2.7
CCOc1ccccc1OCC(=O)OCc1csc(CC(=O)Nc2ccccc2C)n1	2.4	11.4	-1.8	-7.2	-6.0	1.7	x	x
O=C(NC1CCCCCC1)C1CCN(C(=O)c2cccc(Cl)c2)CC1	3.9	1.0	-1.0	21.7	2.4	2.3	x	x
CCS(=O)(=O)C1=NN2C(=N)/C(=C\c3ccc(SCc4ccco4)o3)C(=O)N=C2S1	17.6*	-8.0	4.8	-11.8	-11.4	6.3	2.2*	13.2
CSCCCc1cn([C@@H](CO)C(=O)NCCCCCCCCCCC(=O)N2CCNCC2)nn1	23.8*	4.2	-1.8	-4.8	5.2	7.5	-0.6	-2.8
O=C(Nc1ccc(F)cc1)C(c1cc2ccccc2o1)N1CCN(CC(=O)N2CCCC2)CC1 (centres undefined)	26.6*	10.3	x	x	x	1.1	-0.8	-4.6
CCOC(=O)C1CCN(CC(C)(C)NS(=O)(=O)c2ccc(C)cc2)CC1	19.8*	-1.1	1.2	3.4	-1.6	1.8	-0.6	1.6
SMILES	m5-HT2A agonist	TAAR1 antagonist	MC4R barr agon	Beta2AR agonist	MC4R antagonist	TAAR1 agonist	MOR ag counter	HTR2A ag conf
O=C(O)c1cccc(N2C(=O)c3ccc(Oc4ccc(Cl)cc4)cc3C2=O)c1	-1.8	2.3	0.1	-7.0	6.3	10.4	x	x
COc1ccc(COC(=O)C2=C(C)NC(=O)NC2c2cccc(Br)c2)cc1 (centres undefined)	15.7*	7.3	1.3	7.9	13.2	2.2	-0.5	15.6*
CN(Cc1ccccc1)C(=O)CN1CCN(S(=O)(=O)c2ccc(Cl)c(Cl)c2)CC1	3.4	1.4	2.0	-3.4	-0.8	5.4	x	x
CCN(CC(=O)Nc1ccccc1C(F)(F)F)C(=O)CN1C(=O)NC2(CCCCC2)C1=O	17.0*	-24.2	-2.0	-0.9	-6.4	0.9	-0.7	-3.6
Cc1[nH]c(=O)[nH]c(=O)c1S(=O)(=O)N1CCCC(C(=O)N2CCC(Cc3ccccc3)CC2)C1 (centres undefined)	19.3*	-2.6	-1.4	-2.3	4.3	0.3	-0.5	-4.5
CCCCn1nnnc1C(c1cc2ccccc2o1)N1CCN(C(=O)OCC)CC1 (centres undefined)	16.9*	-7.3	x	x	x	1.9	-0.6	-4.6
O=C(Nc1ccc(S(=O)(=O)NCc2ccco2)cc1)c1ccc(F)cc1	-2.8	-2.6	2.1	2.8	19.0	4.9	x	x
O=C(COC(=O)c1ccccc1Br)Nc1ccccc1F	0.1	8.8	-2.0	4.1	7.9	3.4	x	x
O=C(NC(=S)NC1CCCCCCCCCCC1)c1cccnc1	17.0*	-18.0	-1.9	0.1	-2.6	12.6	-0.3	1.2
CC(=O)c1ccc(NC(=O)CN2CCOCC2)cc1	-4.7	-13.2	-0.2	3.1	4.9	9.4	x	x
COc1ccc2ccccc2c1CN1CCN(C(=O)c2ccco2)CC1	16.9*	15.7	-1.1	0.1	1.5	7.3	-0.3	129.9*
CCOC(=O)c1c(S(=O)(=O)NCCc2ccc(OC)c(OC)c2)c(C)n(C)c1C	15.5*	-26.0	-1.8	-5.5	-0.6	2.7	-0.6	-3.3
COc1cccc(CNC(=O)[C@H]2CCCN2C(=O)[C@H]2CCCN2C(=O)c2ccc(C)c(C)c2)c1	x	-17.6	x	x	x	-0.4	x	x
COC(=O)c1cc2c(c3c4ccccc4n(S(=O)(=O)c4ccccc4)c13)C(=O)N(Cc1ccco1)C2	x	3.1	x	x	x	-0.4	x	x

Source: PubChem BioAssay
